The entries come from a sample that favours hits as a whole.
CHOP inhibitor = inhibitors of CHOP promoter induction, primary screen, cell-based, unfolded protein response, luciferase reporter | AID 2732, 2010 | 220,000 compounds, 3.8% hits | inhibition, % at 10 µM | CHO-K1 CHOP-promoter luciferase, tunicamycin-induced, 15-18 h;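 active = compounds that reduced the stress-induced luciferase reporter signal by more than about 70% of percent inhibition, limit read from the data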
FXN GAA850 act = FXN promoter activators, primary screen, cell-based, luciferase luminescence, HEK293 lucGAA850. 360,000 compounds, 0.56% hits. AID 540364, 2011. activation, % at 6 µM. HEK293 lucGAA850 FXN promoter luciferase reporter, 24 h; percent of 10 µM SAHA response;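 active = activation above the average of all compounds screened plus 3 SD, cutoff fixed separately per campaign, cut at about 7.5% in these data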
UPR CHOP act = activators of apoptotic CHOP UPR arm, primary screen, cell-based, CHO-CHOP luciferase reporter, luminescence, uHTS. AID 449763, 2010. 330,000 compounds, 0.34% hits. UPR activation; percent of tunicamycin response over DMSO baseline. activation, % at 10 µM;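 active = at 10 µM dose, activation of 40% or more, normalized to positive control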
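measured by = luciferase luminescence | assay system = CHO-CHOP cells, stable luciferase reporter of PERK-eIF2a-CHOP signalling | amount = 500 reporter cells seeded per well | timing = 6 h compound exposure at 37 °C after overnight seeding | controls = positive tunicamycin 10 µg/mL, negative DMSO alone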
UPR XBP1 act = activators of adaptive XBP1 UPR arm, primary screen, cell-based, CHO-XBP1 luciferase reporter, luminescence, uHTS | IRE1-XBP1 UPR activation; percent of tunicamycin response, DMSO as zero | activation, % at 20 µM | 330,000 compounds, 0.33% hits;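 active = versus positive control, 20 µM dose yields 30% or more activation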
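Material – CHO cell line with stable XBP1 luciferase reporter · Buffer or medium – F12 plus 10% FBS · Compound – single point, 20 µM final compound, 1% DMSO · Schedule – 16-18 h cell attachment at 37 °C, then 6 h compound exposure · Signal – Steady-Glo luminescence read · Benchmarks – high control tunicamycin 10 µg/mL final, low control DMSO vehicle only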
CHOP confirm = retest of CHOP induction inhibitors, confirmation, cell-based | shares compounds with CHOP inhibitor | CHO-CHOP promoter luciferase reporter, tunicamycin-induced, luminescence | inhibition, % at 10 µM | 2,100 compounds, 45% hits;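 active = mean of three repeat readings of reporter signal inhibition above a set limit, cut at about 70% in these data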
UPR CHOP confirm = activators of apoptotic CHOP UPR arm, confirmation, cell-based, CHO-CHOP luciferase reporter, single concentration. shares compounds with UPR CHOP act. CHO-CHOP cells, CHOP-luciferase reporter luminescence; percent of tunicamycin response, DMSO as zero. activation, % at 10 µM. 1,000 compounds, 64% hits; in the data active = activation above about 33%
XBP1 UPR conf = IRE1-XBP1 UPR arm activators, confirmation, cell-based, CHO-XBP1 luciferase reporter, luminescence, single concentration | shares compounds with UPR XBP1 act | activation, % at 20 µM | 1,000 compounds, 63% hits;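 active = reporter signal at least 30% of the positive control's activation in two or more of four replicate wells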
A number is an active result; 0 = inactive; - = no result shown.

SMILES | CHOP inhibitor | FXN GAA850 act | UPR CHOP act | UPR XBP1 act | CHOP confirm | UPR CHOP confirm | XBP1 UPR conf
COc1cccc(CNC(=O)c2ccc(F)c(S(=O)(=O)N3CCCCC3)c2)c1 | - | 0 | - | - | - | - | -
c1ccc(COc2cccc(-c3cc4nc(NCc5cccs5)ccn4n3)c2)cc1 | - | 0 | - | - | - | - | -
COC(=O)CSC1=C(C#N)C(=O)NC(c2ccccc2)S1 (configuration not stated) | 99.3 | 0 | 87.7 | 0 | 0 | 0 | -
Cc1ccc(Nc2nc(NCc3ccco3)c3ccccc3n2)cc1 | 106 | 0 | 0 | 61 | 115 | - | 72
Cn1c(=O)c2cc(NC(=O)NCc3ccccc3)ccc2n1Cc1cccc(C(F)(F)F)c1 | - | 0 | - | - | - | - | -
Cc1ccc(NC(=O)COc2ccc(/C=C3/SC(=Nc4ccccc4)N(Cc4cccnc4)C3=O)cc2)cc1 | 0 | 0 | 84 | 63 | - | 152 | 60
COc1cc(/C=C(\C#N)c2nc3ccccc3[nH]2)cc(Br)c1OCc1ccc(F)cc1 | 104.2 | 0 | 0 | 109.8 | 84.1 | - | 128.2
CN(C)CC(CCC(CN(C)C)C(O)(c1ccccc1)c1ccccc1)C(O)(c1ccccc1)c1ccccc1 (configuration not stated) | - | - | 77 | 35 | - | 84 | 43
CCOC(=O)C1(C)CCCN(C(=O)c2ccc(OC)cc2)C1 (configuration not stated) | - | 0 | - | - | - | - | -
Cn1c(=O)c2c(SCC(=O)Nc3ccccc3F)nc(-c3ccccc3F)nc2n(C)c1=O | - | 0 | 55 | 355 | - | 101 | 73
COc1ccc(CNC[C@@H](CCCCN(C)Cc2ccc(OC)cc2)N2C[C@H](c3ccccc3)N(CCc3ccc(Cl)c(Cl)c3)C(=O)C2=O)cc1 | 104.7 | 0 | 133.7 | 0 | 0 | 146.6 | -
S=C1SCN(Cc2cccnc2)CN1Cc1ccccc1 | 0 | 0 | 0 | 0 | - | - | -
Cc1ccc(-c2nnc(-c3ccc(NC(=O)Cc4cccs4)cc3)o2)cc1 | 105.3 | 0 | 41.3 | 141.8 | 102.2 | 0 | 51.6
COc1ccc(S(=O)(=O)N2c3ccc(F)cc3CCC2C)cc1 (configuration not stated) | - | 0 | 0 | 0 | - | - | -
CCC1(CC)Cc2ccccc2-c2nc(NCCO)[nH]c(=O)c21 | 0 | 0 | 0 | 0 | - | - | -
COc1cccc(NC(=O)N(C)C[C@H]2Oc3ncc(Br)cc3C(=O)N([C@H](C)CO)C[C@H]2C)c1 | - | 0 | - | - | - | - | -
Cc1cccc(NC(=O)CSc2nc(C)c(CC(=O)c3ccc(Br)cc3)c(C)c2C#N)c1C | 102.5 | 0 | 0 | 48.1 | 106.4 | - | 98.2
O=c1c(C=NCC2CCCO2)c(-c2ccccc2)[nH]n1-c1ccc([N+](=O)[O-])cc1 (configuration not stated) | 0 | 0 | 0 | 0 | - | - | -
FC(F)(F)c1nnc(-c2ccccc2)nc1Sc1ccc(Cl)cc1 | 114.2 | 0 | 84.0 | 0 | 118.9 | 0 | -
CN(C)CC(C(=O)c1ccccc1)c1ccccc1 (configuration not stated) | - | 0 | 159.3 | 0 | 0 | 41.4 | -
CC(=O)NCc1ccc(C(=O)CCl)s1 | 107.8 | 0 | 63.7 | 0 | 107.4 | 0 | -
Cc1ccc(-c2nnc(N3CCCCCC3)c3ccccc23)cc1 | - | 0 | 0 | 0 | - | - | -
O=[N+]([O-])c1ccc(/C=N/n2c(C3CCCCC3)n[nH]c2=S)cc1 | 105.4 | 0 | 0 | 34.0 | 113.1 | - | 0
O=S(=O)(NC1CCCCC1Nc1ccc(Cl)cc1)c1ccccc1 (configuration not stated) | 0 | 0 | 0 | 0 | - | - | -
Cc1ccc(CSCC(=O)NCc2ccc3c(c2)OCO3)cc1 | 0 | 0 | 0 | 0 | - | - | -
SMILES | CHOP inhibitor | FXN GAA850 act | UPR CHOP act | UPR XBP1 act | CHOP confirm | UPR CHOP confirm | XBP1 UPR conf
CC(C)Cn1c2c(c(=O)[nH]c1=O)C(C(F)(F)F)(C(F)(F)F)N=C(CCC1CCCCC1)N2 | 101.8 | 0 | 0 | 32.6 | 82.3 | - | 37.8
CC(=O)Nc1ccc(NC(=O)C(C)OC(=O)/C=C/c2cn(-c3ccccc3)nc2-c2cccnc2)cc1 (configuration not stated) | 103.6 | 0 | 0 | 35.8 | 0 | - | 0
CCc1nnc(NC(=O)CSc2nc(-c3ccccc3)cc(-c3ccc(OC)cc3)c2C#N)s1 | 0 | 0 | 93 | 58 | - | 105 | 0
COc1ccc(Cn2c(SCc3ccccc3C)nc3cc(OC)c(OC)cc3c2=N)cc1 | 107.0 | 0 | 0 | 115.3 | 119.6 | - | 61.0
CCOc1cc(/C=C2/C(=O)ON=C2C)ccc1OCc1ccccc1 | 105.1 | - | 58.1 | 0 | 0 | 0 | -
FC(F)(F)c1nnc(-c2ccccc2)nc1Sc1ccccc1 | 108.8 | 0 | 200.8 | 0 | 0 | 58.6 | -
CCn1c(=O)c(C(=O)Nc2nc3ccccc3[nH]2)c(O)c2ccccc21 | - | 0 | 0 | 77.6 | 120.3 | - | 0
Cc1c(C(=O)NCc2cccc(C(F)(F)F)c2)sc(=O)n1Cc1ccc(C(=O)N(C)C)cc1 | - | 0 | - | - | - | - | -
COc1ccc(Cl)cc1-c1cc(C(=O)N[C@H](C)c2ccccc2)[nH]n1 | - | 0 | - | - | - | - | -
COc1cccc(C(O)c2nc(/C=C/c3ccccc3)cs2)c1 (configuration not stated) | - | 0 | - | - | - | - | -
COc1ccc(/C=N/NC(=O)CCn2nc(C)cc2C)cc1 | 0 | 0 | 0 | 0 | - | - | -
C=C(C)C(=O)OC1(C(F)(F)F)Oc2cc(C)ccc2NC1=O (configuration not stated) | 108.8 | 0 | 44.9 | 0 | 116.3 | 0 | -
CCCCCOc1ccc(Cl)cc1CN1CCOCC1 | 0 | 0 | 0 | 0 | - | - | -
Cc1cc(Br)ccc1OCC(=O)NC1CCCC1 | - | 0 | 0 | 0 | - | - | -
Cc1ccc(Nc2cc(=O)n(C)c(=O)[nH]2)cc1C | - | 0 | - | - | - | - | -
O=C(NC1CCCCC1)N(c1ccccc1)c1nnc(-c2cccc([N+](=O)[O-])c2)s1 | - | 0 | - | - | - | - | -
O=C(/C=C\c1cn(-c2ccccc2)nc1-c1ccccc1)Nc1nccs1 | 108.0 | 0 | 50.9 | 105.7 | 104.8 | 0 | 113.3
O=C(COc1ccc(Cl)cc1Cl)N/N=C/c1ccc[nH]1 | - | 0 | 0 | 0 | - | - | -
NS(=O)(=O)c1ccc(N/N=C2/CCCCC2C2CCCCC2)c([N+](=O)[O-])c1 (configuration not stated) | 107.6 | 0 | 0 | 55.0 | 115.4 | - | 83.9
CC(C)Nc1ncnc2c1ncn2[C@H]1CN(Cc2ccc(F)cc2)C[C@@H](CO)O1 | - | 0 | - | - | - | - | -
NC(=O)CC(NC(=O)Cc1cccc2ccccc12)c1ccc(NC2CCN(Cc3ccccc3)CC2)c([N+](=O)[O-])c1 (configuration not stated) | - | 0 | 0 | 0 | - | - | -
CC1(C)CCC2=C(O1)c1ccccc1C(=O)C2=O | 0 | - | - | - | - | - | -
